# Compound activity as filed in PubChem BioAssay.
# In the library only some 3.4% were active in any assay of this set; here they are far more common.
# JNK3 blocker – JNK3 (human) kinase inhibition; P53779; 0.61% of 60,000 active; purified JNK3 kinase activity, HTS; AID 746; inhibition, % at 8 µM; in the data active = inhibition above about 17%;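 note: 0% = DMSO and 100% = reference inhibitor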
# ROCK2 blocker – blocks human Rho kinase 2 activity; 0.35% of 60,000 active; O75116; purified ROCK2, Kinase-Glo ATP depletion luminescence; inhibition, % at 6 µM;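 active = inhibition above the screen-wide mean inhibition plus 3 SD, cut at about 18% in these data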;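 note: plate controls were DMSO wells for no effect and Y-27632 control wells after no-enzyme background subtraction for full effect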
# Target sequence (O75116 whole entry, looked up): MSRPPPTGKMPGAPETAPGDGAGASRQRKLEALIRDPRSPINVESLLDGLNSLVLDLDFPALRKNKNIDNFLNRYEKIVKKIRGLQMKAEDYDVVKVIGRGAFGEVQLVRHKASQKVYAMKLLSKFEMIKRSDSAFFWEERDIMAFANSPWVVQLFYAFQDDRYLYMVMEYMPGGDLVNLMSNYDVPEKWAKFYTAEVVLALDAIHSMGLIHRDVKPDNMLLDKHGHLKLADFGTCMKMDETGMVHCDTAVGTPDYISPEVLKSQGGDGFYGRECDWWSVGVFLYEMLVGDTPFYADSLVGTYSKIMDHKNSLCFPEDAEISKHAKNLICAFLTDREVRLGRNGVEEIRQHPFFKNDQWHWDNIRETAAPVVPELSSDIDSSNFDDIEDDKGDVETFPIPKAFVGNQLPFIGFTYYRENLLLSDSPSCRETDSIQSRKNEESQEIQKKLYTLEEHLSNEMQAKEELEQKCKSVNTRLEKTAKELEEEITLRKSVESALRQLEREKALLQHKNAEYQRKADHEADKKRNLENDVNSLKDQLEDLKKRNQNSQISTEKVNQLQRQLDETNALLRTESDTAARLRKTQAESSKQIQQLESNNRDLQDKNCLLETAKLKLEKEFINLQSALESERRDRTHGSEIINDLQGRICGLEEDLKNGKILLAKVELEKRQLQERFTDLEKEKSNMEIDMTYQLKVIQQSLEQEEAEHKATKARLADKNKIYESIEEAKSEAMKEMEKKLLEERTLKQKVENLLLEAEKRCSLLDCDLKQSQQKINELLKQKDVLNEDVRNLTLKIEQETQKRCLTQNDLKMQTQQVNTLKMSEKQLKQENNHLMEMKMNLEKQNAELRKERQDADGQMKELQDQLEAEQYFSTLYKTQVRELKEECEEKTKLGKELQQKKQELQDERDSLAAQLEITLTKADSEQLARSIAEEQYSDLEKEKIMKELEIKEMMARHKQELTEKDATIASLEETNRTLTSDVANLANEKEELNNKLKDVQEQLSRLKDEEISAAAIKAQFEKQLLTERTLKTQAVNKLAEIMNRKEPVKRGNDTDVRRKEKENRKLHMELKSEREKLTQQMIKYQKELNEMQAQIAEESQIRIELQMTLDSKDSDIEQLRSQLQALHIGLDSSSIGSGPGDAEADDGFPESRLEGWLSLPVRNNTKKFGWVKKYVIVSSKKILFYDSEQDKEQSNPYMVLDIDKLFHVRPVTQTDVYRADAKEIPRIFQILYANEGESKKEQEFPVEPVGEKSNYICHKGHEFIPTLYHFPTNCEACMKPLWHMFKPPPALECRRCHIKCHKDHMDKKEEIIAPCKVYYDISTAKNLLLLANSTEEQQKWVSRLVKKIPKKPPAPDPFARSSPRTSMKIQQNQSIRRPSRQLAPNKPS
# SF1 activator – activators of human nuclear receptor SF-1; Q13285; CHO-K1 Gal4-SF-1 LBD luciferase reporter; % increase over DMSO SF-1-specific signal; activation, % at 10 µM; 1.9% of 65,000 active; AID 522;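 active = activation above the mean activation of all tested compounds plus 3 SD, cut at about 50% in these data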
#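 System: CHO-K1 cells with Gal4–hSF-1 LBD chimera plus Gal4-driven luciferase; quantity: 4,000 CHO-K1 cells per well; compound: one dose, 10 µM compound, 1% DMSO; times: 20 h compound treatment, 37 °C; measured by: SteadyLite luciferase luminescence; read-out: percent activation versus DMSO; benchmarks: DMSO and mock-transfected background; replicates: one test per compound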
# RORA act – activators of human nuclear receptor RORA; CHO-K1 Gal4-RORA LBD luciferase reporter, luminescence; percent increase over mock-subtracted basal signal; activation, % at 10 µM; 1.5% of 65,000 active; AID 560;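 active = activation above the mean of all tested compounds plus 3 SD, cut at about 49% in these data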;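 note: 0% = DMSO-treated RORA cells and 100% = added signal equal to DMSO minus mock-transfected cells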
# PKA kinase inh – inhibitors of human protein kinase A; PKA Kemptide phosphorylation, Kinase-Glo ATP luminescence; AID 524; inhibition, % at 6 µM; 0.1% of 65,000 active; P17612;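 active = inhibition above the screen-wide mean inhibition plus 3 SD, cut at about 21% in these data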
# MMP13 inh – blocks human MMP13 activity. 0.07% of 65,000 active. MMP-13 fTHP FRET cleavage, Mca fluorescence. P45452. AID 570. inhibition, % at 4 µM;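 active = inhibition above the mean of compound-free control plate wells plus 3 SD, cut at about 14% in these data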;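 note: 0% = DMSO wells and 100% = wells with reference MMP-13 inhibitor after basal subtraction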
# * marks the source's active call; other numbers are inactive results; · = no result shown.
SMILES,JNK3 blocker,ROCK2 blocker,SF1 activator,RORA act,PKA kinase inh,MMP13 inh
CS(=O)(=O)N1CCN(c2ccccc2NC(=O)Cc2ccccc2)CC1,17*,6,-1,5,11,1
Cc1c(C(=O)N2CCOCC2)[nH]c2c1C(=O)CC(c1ccccc1Cl)C2 (stereo not drawn),-2,0,67*,45,6,4
CCOCC(=O)Nc1ccc2c(c1)OCCO2,-1,-1,30,35,8,4
CCC1(CC)NC(=O)N(CC(=O)Nc2sc3c(c2C(N)=O)CCC3)C1=O,-3,1,-5,0,-3,-14
O=c1c2ccccc2nc2n1CCN2Cc1ccc(Cl)cc1,6,2,-20,-7,7,-41
O=c1cc(N2CCOCC2)[nH]c(=O)n1-c1ccc(Cl)cc1,-3,4,-10,-4,6,8
N#CCSc1nc2c(cc1C#N)CCCC2,12,0,-1,-5,0,-2
COCCNc1ncnc2c1cnn2-c1ccc(Cl)cc1,-8,4,68*,54*,2,-18
Cc1cc(N2CCOCC2)c2c(N)c(C)cc(C)c2n1,-12,19*,-1,-3,10,-3
O=C(Nc1nc(-c2ccc3c(c2)OCO3)cs1)C1CC1,7,-1,51*,72*,4,6
CC1CCCCC1NS(=O)(=O)c1ccc(S(=O)(=O)NCc2ccncc2)cc1 (stereo not drawn),7,2,-70,-69,-14,0
Cc1cccc2nc(=S)n(C(=O)c3ccco3)n12,2,2,42,56*,4,-6
O=C(CSC1=NCCS1)N1CCOCC1,9,0,-6,-20,-1,3
COc1ccc(C(=O)/C=C/Nc2cc(C)on2)c(OC)c1,-3,-5,10,19,-7,9
COC(=O)C1C(=O)c2c([nH]c(C(=O)OC3CCCC3)c2C)CC1C (stereo not drawn),·,·,56*,49*,9,6
COc1cccc(-c2nnc(NC(=O)C3CCCCC3)o2)c1,4,-4,19,4,8,0
O=C(Nc1nnc(SCc2ccc(Cl)cc2)s1)c1ccco1,-4,7,13,-11,3,-2
COc1ccc(Cn2c(C3CC3)nc3ccc(NC(=O)C4CC4)cc3c2=O)cc1,3,4,162*,48,11,-2
CCC(C(=O)NC1CCCC1)N(C(=O)Cn1nnc(-c2ccc(C)o2)n1)C(C)(C)C (stereo not drawn),-7,6,2,-8,8,2
Cc1nc(N)sc1-c1csc(Nc2ccccc2)n1,-2,11,90*,50*,7,-1
CC(C)(C)n1ncc2c(=O)n(CC(=O)c3ccccc3)cnc21,-2,3,93*,55*,11,9
N#Cc1nc(-c2cccs2)oc1NCc1ccc2c(c1)OCO2,6,-13,-4,-18,0,-314
Cn1c(=O)c2c(nc(SCc3ccccn3)n2C)n(C)c1=O,-5,-4,-15,-4,-6,0
O=C(CSc1nnc(-c2ccco2)n1Cc1ccccc1)c1ccccc1,0,4,51*,49*,4,-3
Fc1cc2nccnc2cc1N1CCSCC1,23*,10,21,-16,12,4
SMILES,JNK3 blocker,ROCK2 blocker,SF1 activator,RORA act,PKA kinase inh,MMP13 inh
O=C(CNC(=O)c1ccccc1C(=O)O)c1ccccc1,2,5,56*,29,8,-2
O=C(O)c1ccc2oc(SCC(=O)N3CCCCC3)nc2c1,4,5,54*,29,6,0
Cc1ccccc1N(C(=O)Cn1nnc2ccccc21)C(C(=O)NCc1ccco1)c1ccncc1 (stereo not drawn),9,-5,-11,24,6,4
COC(=O)c1nonc1NCn1nnc2ccccc21,2,3,32,6,-3,6
COc1ccc2nc(/N=C\N(C)C)sc2c1,-4,8,11,42,9,1
COc1ccc(CNC(=O)c2noc3c2CCCC3)cc1,-1,3,42,55*,9,-3
COC(=O)CSc1nc(-c2cccs2)ccc1C#N,5,3,83*,60*,1,-120
N#Cc1sc2nc3c(c(-c4ccco4)c2c1N)CCCC3,17*,-1,-14,-12,0,-1
CCOC(=O)c1cnc(Nc2nc3ccccc3o2)nc1CSc1nnc(C)s1,3,6,35,58*,7,2
COc1ccc(-c2nnc(SCC(=O)Nc3ncc(C)s3)n2-c2ccccc2)cc1OC,-1,1,33,18,12,-3
CCCCCCn1c(NCC)nc2c1c(=O)n(C)c(=O)n2C,-3,3,-47,-44,-4,-1
CCN(CC)CCn1c2ccccc2c2nc(C)sc21,2,2,13,28,6,2
CCOc1ccc(/C(O)=C2\C(=O)C(=O)N(CCN(C)C)C2c2cc(OC)ccc2OC)cc1Cl (stereo not drawn),1,9,9,-8,9,-2
c1ccc(-c2nc3nc4ccccc4nc3n2Cc2ccco2)cc1,-4,3,48,62*,7,-15
N#CC1=C(c2ccccc2)N=P(N2CCOCC2)(N2CCOCC2)N=C1N1CCOCC1,·,·,0,15,2,1
CC(=O)Nc1nc2ccc(-c3nc4ccccc4o3)cc2s1,0,6,38,69*,10,-182
Cc1cc(SCc2ccccc2)nc(=O)[nH]1,4,2,12,-8,11,-4
COc1ccc(C2(O)CCN(CC(=O)Nc3nccs3)CC2)c(OC)c1,4,4,5,-2,6,-2
Cc1ccc(S(=O)(=O)N2CCC(C(=O)NCCCN3CCCCCC3)CC2)cc1,-4,6,14,1,9,-2
O=C(c1cc2nc3c(c(C(F)(F)F)n2n1)CCc1ccccc1-3)N1CCN2CCCC2C1 (stereo not drawn),-4,4,-10,-5,6,-7
Cc1c(C(=O)N2CCCCCC2)oc2ccccc12,0,-1,-3,-5,8,0
Cc1ccc(Nc2cc(-n3nc(C)cc3C)ncn2)cc1,30*,-2,-5,-3,-5,1
COc1ccc(-c2cnc(N)nc2-c2ccc(OC)cc2O)cc1,31*,9,13,4,10,3
CCCCOC(=O)Nc1nc2ccc(OC)cc2s1,2,-2,23,52*,-9,-1
CCCC(=O)Nc1ccc(-c2nc3cc(C)ccc3o2)cc1,-3,5,-26,-29,8,-172
CCCCN1CC(O)=C(c2nc3ccccc3s2)C1=N,8,-1,74*,30,0,-3
Cc1ccc(/C=N/c2sc3c(c2C#N)CCCCC3)o1,-4,16,54*,12,8,-3
C=C(C)COc1ccc(-c2ncncc2Oc2ccc(OC)cc2)c(O)c1,-4,-2,23,6,1,0
Clc1ccc2oc(-c3ccccn3)nc2c1,-1,-4,59*,34,6,-20
CCCCC(=O)Nc1cc(NC(=O)CCCC)cc(C(=O)O)c1,8,1,0,-4,-1,-2
